Measured values taken from ChEMBL document CHEMBL1127347, “Synthesis and biological activity of bile acid-derived HMG-CoA reductase inhibitors. The role of 21-methyl in recognition of HMG-CoA reductase and the ileal bile acid transport system” (J Med Chem, 1994).

What was measured:
[1] = species: Oryctolagus cuniculus; test: (§1) Tested for inhibition of Na+ -dependent [3H]taurocholate uptake into rabbit ileal brush border membrane vesicles; type: functional
How it was run: (§2)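 Ileal brush border vesicles from male New Zealand white rabbits (4-5 kg), prepared by Mg2+ precipitation and kept in liquid nitrogen. Vesicles (50 μg protein) in 10 mM Tris-Hepes pH 7.4/300 mM mannitol were added to medium at 30 °C containing 50 μM [3H]taurocholate with 100 mM NaCl or 100 mM KCl. Uptake stopped at 60 s with ice-cold stop solution, then filtration and scintillation. Na+-dependent uptake taken as NaCl minus KCl uptake; mean ± SD, 3-10 independent experiments with different membrane preparations.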

[2] = test system: HepG2; test: Tested for inhibition of cholesterol biosynthesis in HEP G2 cells; type: functional, cell-based; conditions: Homo sapiens
How it was run: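 HEP G2 cells seeded at 5×10^4 cells/cm², grown 24 h in RPMI 1640/10% FCS, then 24 h in 10% lipoprotein-deficient serum. Cholesterol isolated by TLC and counted, corrected for recovery of [3H]cholesterol.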

[3] = target: T1, 3-hydroxy-3-methylglutaryl-coenzyme A reductase (Rattus norvegicus, UniProt P51639); test: Tested for inhibition of rat liver microsomal HMG-CoA reductase
T1 sequence (P51639 whole entry): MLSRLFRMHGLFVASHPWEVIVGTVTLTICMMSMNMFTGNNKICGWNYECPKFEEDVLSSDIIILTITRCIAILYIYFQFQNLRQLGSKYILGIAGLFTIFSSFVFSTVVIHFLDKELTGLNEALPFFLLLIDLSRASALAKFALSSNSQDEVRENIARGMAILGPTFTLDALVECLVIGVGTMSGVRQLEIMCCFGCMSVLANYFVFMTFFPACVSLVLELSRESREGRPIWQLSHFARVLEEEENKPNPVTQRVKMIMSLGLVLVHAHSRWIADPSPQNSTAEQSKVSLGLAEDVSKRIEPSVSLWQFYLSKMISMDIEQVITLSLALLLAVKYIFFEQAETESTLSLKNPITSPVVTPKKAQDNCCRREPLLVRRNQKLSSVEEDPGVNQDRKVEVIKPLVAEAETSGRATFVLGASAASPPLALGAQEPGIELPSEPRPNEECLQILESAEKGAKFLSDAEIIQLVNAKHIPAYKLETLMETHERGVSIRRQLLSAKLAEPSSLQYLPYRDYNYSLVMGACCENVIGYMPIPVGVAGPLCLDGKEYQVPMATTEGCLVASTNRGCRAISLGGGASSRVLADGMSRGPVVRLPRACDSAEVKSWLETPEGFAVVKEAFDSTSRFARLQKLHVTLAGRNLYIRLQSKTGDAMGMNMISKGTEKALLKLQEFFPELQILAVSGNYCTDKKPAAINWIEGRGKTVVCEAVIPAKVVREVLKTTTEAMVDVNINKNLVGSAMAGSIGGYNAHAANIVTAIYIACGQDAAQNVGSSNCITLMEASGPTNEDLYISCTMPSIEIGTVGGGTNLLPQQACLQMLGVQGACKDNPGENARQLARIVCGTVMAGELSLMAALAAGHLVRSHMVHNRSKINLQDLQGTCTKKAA
How it was run: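 Microsomes came from livers of male Wistar rats (200-220 g) fed 2% cholestyramine for 10 days. Assay at pH 7.4 with 40 μg microsomal protein, NADP, glucose-6-phosphate and G6P dehydrogenase. Mevalonolactone separated on anion-exchange column and counted. Six concentrations in triplicate; IC50 read graphically, mean ± SD of three independent experiments.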

[4] = species: Oryctolagus cuniculus; test: as §1; type: functional; how it was run: as §2; remark: listed apart in the source

SMILES	IC50 [1]	IC50 [2]	IC50 [3]	IC25 [4]	IC75 [4]
CC[C@H](C)C(=O)O[C@H]1C[C@H]2[C@@H](CC[C@@H]3C[C@H](O)CC[C@@]32C)[C@@H]2CCC(CC[C@@H]3C[C@@H](O)CC(=O)O3)[C@@]12C (stereo partly specified)	170 µM	1.8 µM	0.2 µM	87 µM	> 250 µM
CC[C@H](C)C(=O)O[C@H]1C[C@H]2[C@@H](CC[C@@H]3C[C@H](O)CC[C@@]32C)[C@@H]2CCC([C@H](C)C[C@H]3C[C@@H](O)CC(=O)O3)[C@@]12C (stereo partly specified)	92 µM	54.8 µM	7 µM	47 µM	166 µM
CC[C@H](C)C(=O)O[C@H]1C[C@H]2[C@@H](CC[C@@H]3C[C@H](O)CC[C@@]32C)[C@@H]2CCC(CC[C@H]3C[C@@H](O)CC(=O)O3)[C@@]12C (stereo partly specified)	186 µM	8.2 µM	1 µM	87 µM	> 250 µM
CC[C@H](C)C(=O)O[C@H]1C[C@@H](C)C=C2C=C[C@H](C)[C@H](CC[C@@H]3C[C@@H](O)CC(=O)O3)[C@H]21 [LOVASTATIN]	> 250 µM	0.029 µM	0.007 µM	230 µM	> 250 µM

Molecules with a lower IC50 [1], results first:

IC50 [1]	IC50 [2]	IC50 [3]	SMILES	IC25 [4]	IC75 [4]
85 µM	16.1 µM	0.65 µM	CC[C@H](C)C(=O)O[C@H]1C[C@H]2[C@@H](CC[C@@H]3C[C@H](O)CC[C@@]32C)[C@@H]2CCC([C@H](C)C[C@@H]3C[C@@H](O)CC(=O)O3)[C@@]12C (stereo partly specified)	37 µM	148 µM
28 µM	–	–	C[C@H](CCC(=O)NCCS(=O)(=O)O)[C@H]1CC[C@H]2[C@@H]3[C@H](O)C[C@@H]4C[C@H](O)CC[C@]4(C)[C@H]3CC[C@]12C [TAUROCHENODEOXYCHOLATE]	13 µM	61 µM
83 µM	–	–	C[C@H](CCC(=O)O)[C@H]1CC[C@H]2[C@@H]3[C@H](O)C[C@@H]4C[C@H](O)CC[C@]4(C)[C@H]3C[C@H](O)[C@]12C [CHOLIC ACID]	40 µM	152 µM
